Experiment [1] deals with Rattus norvegicus. Description: Somnolence activity in Wistar rat assessed as time spent in active wake at 100 mg/kg, po over 12 hrs night period by radiotelemetric assay. The format is functional, organism-based. Set-up: dose 100 mg/kg. The method in brief: (§1)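 Adult male Wistar rats carrying radiotelemetric implants; single oral dose 100 mg/kg in 100% PEG-400 given at dark (active) phase onset. EEG, EMG, home cage activity and body temperature recorded, effects integrated over following 12-h night. Crossover design, groups of 7 or 8, washout of at least 4 days; paired t-test; means ± SEM.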

Experiment [2] has as its system Rattus norvegicus. The experiment can be described thus: Somnolence activity in Wistar rat assessed as home cage activity in dark at 100 mg/kg, po over 12 hrs night period by radiotelemetric assay. In kind it is functional, organism-based. Further details: dose 100 mg/kg. The method, boiled down: as §1
Experiment [3] has as its system Rattus norvegicus. The experiment can be described thus: Somnolence activity in Wistar rat assessed as time spent in rapid eye movement sleep at 100 mg/kg, po over 12 hrs night period by radiotelemetric assay. The format is functional. The method, boiled down:
as §1

The subject of experiment [4] is Rattus norvegicus. The experiment can be described thus: Somnolence activity in Wistar rat assessed as time spent in non-rapid eye movement sleep at 100 mg/kg, po over 12 hrs night period by radiotelemetric assay. The format is functional, organism-based. Further details: dose 100 mg/kg. The method in brief:
as §1

A further experiment concerns the target T1, Orexin receptor type 2 (Homo sapiens, UniProt O43614).
T1 sequence (O43614 whole entry): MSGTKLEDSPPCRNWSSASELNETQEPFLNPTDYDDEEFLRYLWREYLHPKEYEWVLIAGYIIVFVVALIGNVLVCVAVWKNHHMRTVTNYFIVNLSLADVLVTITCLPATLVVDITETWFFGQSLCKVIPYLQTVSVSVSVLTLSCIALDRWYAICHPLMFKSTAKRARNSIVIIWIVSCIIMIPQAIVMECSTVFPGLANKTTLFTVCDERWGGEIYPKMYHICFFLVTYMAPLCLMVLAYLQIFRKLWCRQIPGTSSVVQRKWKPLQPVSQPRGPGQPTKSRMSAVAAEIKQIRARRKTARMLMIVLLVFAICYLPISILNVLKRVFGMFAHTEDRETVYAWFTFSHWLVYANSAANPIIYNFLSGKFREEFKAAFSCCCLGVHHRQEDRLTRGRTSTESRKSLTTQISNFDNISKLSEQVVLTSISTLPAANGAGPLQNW
Description: Antagonist activity at human OX2 receptor expressed in CHO cells assessed as inhibition of calcium mobilization by FLIPR assay. In kind it is functional, cell-based. The method, boiled down:
(§2)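 CHO cells stably bearing human OX1 or OX2 receptor, plated and loaded at 37 °C, 5% CO2 with fluo-3 AM calcium dye, then washed. Test antagonists added at varying concentrations before orexin A challenge; intracellular Ca2+ rise followed as fluorescence change on FLIPR. IC50 taken as concentration giving 50% inhibition of agonist response.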
(Calcium flux is commonly read through the fluorescence of an indicator in the cells.)

Experiment [5] deals with T2, Orexin/Hypocretin receptor type 1 (Homo sapiens, UniProt O43613).
T2 sequence (O43613 whole entry): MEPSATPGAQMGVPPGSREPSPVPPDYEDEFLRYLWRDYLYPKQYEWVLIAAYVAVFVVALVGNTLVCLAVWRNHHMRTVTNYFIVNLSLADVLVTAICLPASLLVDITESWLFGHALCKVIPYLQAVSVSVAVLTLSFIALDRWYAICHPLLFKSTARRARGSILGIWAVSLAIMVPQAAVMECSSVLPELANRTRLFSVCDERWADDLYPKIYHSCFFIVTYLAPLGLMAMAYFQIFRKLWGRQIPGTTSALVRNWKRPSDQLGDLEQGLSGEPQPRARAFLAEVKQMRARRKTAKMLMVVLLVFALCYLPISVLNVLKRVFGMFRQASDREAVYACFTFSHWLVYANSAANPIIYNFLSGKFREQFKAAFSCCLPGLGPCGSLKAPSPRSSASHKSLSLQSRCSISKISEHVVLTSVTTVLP
The experiment can be described thus: Antagonist activity at human OX1 receptor expressed in CHO cells assessed as inhibition of calcium mobilization by FLIPR assay. In kind it is functional, cell-based. The method in brief:
as §2

Each structure is given as a SMILES string. Active and inactive are the calls of the source. No cut-off for these calls is given here.

The results in this text go back to ChEMBL document CHEMBL1154972, “Novel pyrazolo-tetrahydropyridines as potent orexin receptor antagonists” (Bioorg Med Chem Lett, 2010).

With `CCn1nc(C)c2c1CCN([C@@H](C(=O)NC)c1ccccc1)[C@H]2CCc1ccc(C)c(C)c1`, the result in the experiment on Rattus norvegicus [1], with Rattus norvegicus [2] and in the experiment with Rattus norvegicus [4] was Active. Also, in the experiment with Rattus norvegicus [3], the Activity was 15%.

Usually IC50 stands for the concentration at which inhibition is half-maximal. In the case of `CCn1nc(C)c2c1CCN([C@@H](C(=O)NC)c1ccccc1)[C@@H]2CCc1ccc(C(C)C)cc1`, the half-inhibitory concentration (IC50) amounted to 179 nM at Orexin receptor type 2 and 1920 nM in experiment [5].

For `CCn1nc(C)c2c1CCN([C@@H](C(=O)NC)c1ccccc1)[C@H]2COc1ccc(C)cc1`, the IC50 on Orexin receptor type 2 was found to be 19 nM; in experiment [5], 10000 nM.

As to `CCn1nc(C)c2c1CCN(C(C(=O)NC)c1ccccc1)C2CCc1ccc(C)cc1` (mixture of isomers), the results for the IC50 (at Orexin receptor type 2; in experiment [5]) were 6 nM and 108 nM, respectively.

For the molecule `CCc1ccc(CC[C@H]2c3c(C)nn(CC)c3CCN2[C@@H](C(=O)NC)c2ccccc2)cc1`, the half-maximal inhibitory concentration (IC50) came to 3 nM at Orexin receptor type 2 and 63 nM in experiment [5].

In the case of `CCn1nc(C)c2c1CCN(C(C(=O)NC)c1ccccc1)C2CCc1ccccc1C` (mixture of isomers), the IC50 at Orexin receptor type 2 stood at 21 nM; in experiment [5] it was 1030 nM.

Regarding `CCn1nc(C)c2c1CCN([C@@H](C(=O)NC)c1ccccc1)[C@H]2CCc1ccc(C(F)(F)F)cc1`, the IC50 was found to be 3 nM at Orexin receptor type 2 and 128 nM in experiment [5].

With `CCc1ccc(CC[C@@H]2c3c(C)nn(CC)c3CCN2[C@@H](C(=O)NC)c2ccccc2)cc1`, the figures for the IC50 (on Orexin receptor type 2; in experiment [5]) were 174 nM and 1420 nM, respectively.

With `CCn1nc(C)c2c1CCN(C(C(=O)NC)c1ccccc1)C2Cc1ccc(C(F)(F)F)cc1` (mixture of isomers), the figures for the IC50 (on Orexin receptor type 2; in experiment [5]) were 25 nM and 769 nM, respectively.

For `CCn1nc(C)c2c1CCN([C@@H](C(=O)NC)c1ccccc1)[C@H]2CCc1ccc(C(C)C)cc1`, the IC50 on Orexin receptor type 2 turned out to be 9 nM; in experiment [5], 161 nM.

On to `CCn1nc(C)c2c1CCN(C(C(=O)NC)c1ccccc1)C2CCc1ccccc1F` (mixture of isomers), for which the results for the IC50 (on Orexin receptor type 2; in experiment [5]) were 22 nM and 669 nM, respectively.

As for `CCn1nc(C)c2c1CCN(C(C(=O)NC)c1ccccc1)C2CCc1ccc(OC)cc1` (mixture of isomers), the IC50 was determined as 219 nM on Orexin receptor type 2 and 10000 nM in experiment [5].

For the molecule `CCn1nc(C)c2c1CCN(C(C(=O)NC)c1ccccc1)C2CCc1cccc(F)c1` (mixture of isomers), the values for the IC50 (at Orexin receptor type 2; in experiment [5]) were 10 nM and 402 nM, respectively.

Turning to `CCn1nc(C)c2c1CCN(C(C(=O)NC)c1ccccc1)C2CCc1cccc(C)c1` (mixture of isomers), the results for the IC50 (on Orexin receptor type 2; in experiment [5]) were 19 nM and 180 nM, respectively.

Consider `CCn1nc(C)c2c1CCN(C(C(=O)NC)c1ccccc1)C2CCc1cccc(C(F)(F)F)c1` (mixture of isomers), for which the IC50 is 7 nM on Orexin receptor type 2 and 358 nM in experiment [5].

For `CCn1nc(C)c2c1CCN([C@@H](C(=O)NC)c1ccccc1)[C@H]2CCc1cc(F)c(C(F)(F)F)c(F)c1`, the outcome in the experiment on Rattus norvegicus [2] and in the experiment with Rattus norvegicus [4] was Active. In the experiment with Rattus norvegicus [3], the Activity came to 8%.

Turning to `CCn1nc(C)c2c1CCN(C(C(=O)NC)c1ccccc1)C2CCc1ccc(Cl)cc1` (mixture of isomers), the values for the 50% inhibitory concentration (IC50) (at Orexin receptor type 2; in experiment [5]) were 12 nM and 993 nM, respectively.
